According to ChEMBL document CHEMBL1806434, “Acyclic nucleoside phosphonates with a branched 2-(2-phosphonoethoxy)ethyl chain: efficient synthesis and antiviral activity” (Bioorg Med Chem, 2011):
Active and inactive are the calls of the source. The calls are words filed in the database; no cut-off is given here.

Tests used:
Human alphaherpesvirus 1 [1] = experiment: Antiviral activity against thymidine kinase-deficient acyclovir-resistant Herpes simplex virus 1 strain KOS assessed as reduction of virus induced cytopathicity by cell based assay; assay type: functional, organism-based; details: Human alphaherpesvirus 1, KOS
In short: (§1)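 Confluent cell monolayers infected with 100 CCID50 virus, or 20 PFU for plaque assays, then incubated with serial compound dilutions. Host cells listed for the non-HIV panel are HEL fibroblasts, Vero, HeLa, CRFK or MDCK. Cytopathicity is scored, or plaques counted for VZV, once infected untreated controls reach full CPE.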

Human alphaherpesvirus 3 [2] = experiment: Antiviral activity against Varicella-zoster virus strain OKA expressing thymidine kinase assessed as reduction of virus induced cytopathicity by cell based assay; assay type: functional; details: Human alphaherpesvirus 3, strain Oka vaccine; in short: as §1
[3] = Cytotoxicity against human HEL cells assessed as alteration of cell morphology after 3 days by microscopic analysis; assay type: cell-based
In short: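 MCC taken as the lowest compound concentration producing microscopically detectable alteration of HEL fibroblast morphology.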

Human betaherpesvirus 5 [4] = experiment: Antiviral activity against Human cytomegalovirus Davis assessed as reduction of virus induced cytopathicity by cell based assay; assay type: functional, organism-based; details: Human betaherpesvirus 5, Davis; in short: as §1
[5] = Selectivity index, ratio CC50 for human HEL cells to EC50 for Vaccinia virus Lederle; assay type: toxicity, cell-based; details: read-out: Ratio CC50/EC50
In short: (§2)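 HEL fibroblasts seeded at 5 × 10^3 cells/well and allowed to grow 24 h. Medium with compound dilutions is then added and cells are incubated 3 days at 37 °C before Coulter counting. CC50, the concentration halving cell number relative to untreated controls, is read from plots. SI is CC50 divided by the antiviral EC50 from the CPE or plaque-reduction assay in HEL cells.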

[6] = Selectivity index, ratio CC50 for human HEL cells to EC50 for Herpes simplex virus 2 strain G; assay type: toxicity, cell-based; details: read-out: Ratio CC50/EC50; in short: as §2
[7] = Selectivity index, ratio CC50 for human HEL cells to EC50 for thymidine kinase-deficient Varicella-zoster virus YS/R; assay type: toxicity, cell-based; details: read-out: Ratio CC50/EC50; in short: as §2
[8] = Selectivity index, ratio CC50 for human HEL cells to EC50 for thymidine kinase-deficient acyclovir-resistant Herpes simplex virus 1 strain KOS; assay type: toxicity, cell-based; details: read-out: Ratio CC50/EC50; in short: as §2
[9] = Selectivity index, ratio CC50 for human HEL cells to EC50 for Human cytomegalovirus Davis; assay type: toxicity, cell-based; details: read-out: Ratio CC50/EC50; in short: as §2
[10] = Selectivity index, ratio CC50 for human HEL cells to EC50 for Human cytomegalovirus strain AD169; assay type: toxicity, cell-based; details: read-out: Ratio CC50/EC50; in short: as §2
HEL = experiment: Cytotoxicity against human HEL cells after 3 days by coulter counter; assay type: cell-based; details: 72 h
In short: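 HEL cells seeded at 5 × 10^3 cells/well and allowed to proliferate for 24 h, then exposed to a range of compound concentrations for 3 days at 37 °C. Cells counted with a Coulter counter.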

Human alphaherpesvirus 3 [11] = experiment: Antiviral activity against thymidine kinase-deficient Varicella-zoster virus 07/1 assessed as reduction of virus induced cytopathicity by cell based assay; assay type: functional, organism-based; details: Human alphaherpesvirus 3, 07/1; in short: as §1
Human alphaherpesvirus 2 = experiment: Antiviral activity against Herpes simplex virus 2 strain G assessed as reduction of virus induced cytopathicity by cell based assay; assay type: functional, organism-based; details: Human alphaherpesvirus 2, strain G; in short: as §1
Human alphaherpesvirus 1 [12] = experiment: Antiviral activity against Herpes simplex virus 1 strain KOS assessed as reduction of virus induced cytopathicity by cell based assay; assay type: functional, organism-based; details: Human alphaherpesvirus 1, KOS; in short: as §1
[13] = Selectivity index, ratio CC50 for human HEL cells to EC50 for thymidine kinase-deficient Varicella-zoster virus 07/1; assay type: toxicity, cell-based; details: read-out: Ratio CC50/EC50; in short: as §2
[14] = Selectivity index, ratio CC50 for human HEL cells to EC50 for Varicella-zoster virus strain OKA expressing thymidine kinase; assay type: toxicity, cell-based; details: read-out: Ratio CC50/EC50; in short: as §2
[15] = Selectivity index, ratio CC50 for human HEL cells to EC50 for Herpes simplex virus 1 strain KOS; assay type: toxicity, cell-based; details: read-out: Ratio CC50/EC50; in short: as §2
[16] = Selectivity index, ratio CC50 for human HEL cells to EC50 for Varicella-zoster virus YS expressing thymidine kinase; assay type: toxicity, cell-based; details: read-out: Ratio CC50/EC50; in short: as §2
FM3A = experiment: Cytostatic activity against mouse FM3A cells; assay type: functional
Punta Toro virus = experiment: Antiviral activity against Punta Toro virus assessed as reduction of virus induced cytopathicity by cell based assay; assay type: functional, organism-based
In short: (§3)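 Confluent cell monolayers in 96-well plates (HEL, Vero, HeLa, CRFK or MDCK; the cell type per virus is not specified) infected with 100 CCID50 virus or 20 PFU and incubated with serial compound dilutions. Cytopathicity scored once it was complete in untreated infected controls.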

Human alphaherpesvirus 3 [17] = experiment: Antiviral activity against thymidine kinase-deficient Varicella-zoster virus YS/R assessed as reduction of virus induced cytopathicity by cell based assay; assay type: functional, organism-based; details: Human alphaherpesvirus 3, YS/R
[18] = tested on: Respiratory syncytial virus; experiment: Antiviral activity against Respiratory syncytial virus Long assessed as reduction of virus induced cytopathicity by cell based assay; assay type: functional, organism-based; in short: as §3
Vaccinia virus = experiment: Antiviral activity against Vaccinia virus Lederle assessed as reduction of virus induced cytopathicity by cell based assay; assay type: functional, organism-based; details: Orthopoxvirus vaccinia; in short: as §1
L1210 = experiment: Cytostatic activity against mouse L1210 cells; assay type: functional
[19] = tested on: Vesicular stomatitis virus; experiment: Antiviral activity against Vesicular stomatitis virus assessed as reduction of virus induced cytopathicity by cell based assay; assay type: functional, organism-based; in short: as §1
Sindbis virus = experiment: Antiviral activity against Sindbis virus assessed as reduction of virus induced cytopathicity by cell based assay; assay type: functional, organism-based; in short: as §3
Human alphaherpesvirus 3 [20] = experiment: Antiviral activity against Varicella-zoster virus YS expressing thymidine kinase assessed as reduction of virus induced cytopathicity by cell based assay; assay type: functional, organism-based; details: Human alphaherpesvirus 3, YS
CCRF-CEM = experiment: Cytostatic activity against human CEM cells; assay type: cell-based
[21] = tested on: Mammalian orthoreovirus 1; experiment: Antiviral activity against Reovirus-1 assessed as reduction of virus induced cytopathicity by cell based assay; assay type: functional, organism-based; in short: as §3
Coxsackievirus B4 = experiment: Antiviral activity against Coxsackievirus B4 assessed as reduction of virus induced cytopathicity by cell based assay; assay type: functional, organism-based; in short: as §3
Human respirovirus 3 = experiment: Antiviral activity against Human parainfluenza virus 3 assessed as reduction of virus induced cytopathicity by cell based assay; assay type: functional, organism-based; in short: as §3
Human betaherpesvirus 5 [22] = experiment: Antiviral activity against Human cytomegalovirus strain AD169 assessed as reduction of virus induced cytopathicity by cell based assay; assay type: functional, organism-based; details: Human betaherpesvirus 5, AD169; in short: as §1
[23] = tested on: Human immunodeficiency virus 1; experiment: Antiviral activity against Human immunodeficiency virus type1 3B infected in human CEM cells assessed as HIV-induced CEM giant cell formation after 4 days by microscopic analysis; assay type: functional, organism-based; details: Human immunodeficiency virus 1, 3B, CCRF-CEM, 96 h
In short: (§4)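 Human CEM cells (~3 × 10^5 cells/ml) infected with 100 CCID50/ml of HIV-1 (IIIB) or HIV-2 (ROD), then seeded into wells holding compound dilutions. After 4 days at 37 °C, HIV-induced giant cell formation is scored by microscopy.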

[24] = tested on: Human immunodeficiency virus 2; experiment: Antiviral activity against Human immunodeficiency virus type 2 ROD infected in human CEM cells assessed as HIV-induced CEM giant cell formation after 4 days by microscopy; assay type: functional, organism-based; details: Human immunodeficiency virus 2, ISOLATE ROD, CCRF-CEM, 96 h; in short: as §4

Nc1ccn(C[C@@H](CO)OCP(=O)(O)O)c(=O)n1 [CIDOFOVIR]
EC50 (Human alphaherpesvirus 1 [1]): 1 µM | EC50 (Human alphaherpesvirus 3 [2]): 0.29 µM | MCC at 72 h [3]: > 317 µM | EC50 (Human betaherpesvirus 5 [4]): 0.7 µM | selectivity ratio [5]: 35 | selectivity ratio [6]: 322 | selectivity ratio [7]: 880 | selectivity ratio [8]: 322 | selectivity ratio [9]: 195 | selectivity ratio [10]: 195 | CC50 (HEL): 254 µM | EC50 (Human alphaherpesvirus 3 [11]): 0.1 µM | EC50 (Human alphaherpesvirus 2): 0.9 µM | EC50 (Human alphaherpesvirus 1 [12]): 1.3 µM | selectivity ratio [13]: 880 | selectivity ratio [14]: 880 | selectivity ratio [15]: 322 | selectivity ratio [16]: 880

CCC(CP(=O)(O)O)OCCn1cnc2c(N)ncnc21 (stereo not drawn)
EC50 (Human alphaherpesvirus 1 [1]): 251 µM | CC50 (FM3A): 432 µM | EC50 (Human alphaherpesvirus 3 [2]): 19 µM | MCC at 72 h [3]: > 317 µM | Activity (Punta Toro virus): inactive | EC50 (Human alphaherpesvirus 3 [17]): 43 µM | EC50 (Human betaherpesvirus 5 [4]): 243 µM | Activity [18]: inactive | EC50 (Vaccinia virus): > 317 µM | CC50 (L1210): > 660 µM | CC50 (HEL): > 317 µM | EC50 (Human alphaherpesvirus 3 [11]): 22 µM | EC50 (Human alphaherpesvirus 2): 286 µM | Activity [19]: inactive | EC50 (Human alphaherpesvirus 1 [12]): 238 µM | Activity (Sindbis virus): inactive | EC50 (Human alphaherpesvirus 3 [20]): 42 µM | CC50 (CCRF-CEM): > 660 µM | Activity [21]: inactive | Activity (Coxsackievirus B4): inactive | Activity (Human respirovirus 3): inactive | EC50 (Human betaherpesvirus 5 [22]): 159 µM

CC(CP(=O)(O)O)OCCn1cnc2c(N)ncnc21 (stereo not drawn)
EC50 (Human alphaherpesvirus 1 [1]): 1.7 µM | CC50 (FM3A): 2.7 µM | EC50 (Human alphaherpesvirus 3 [2]): 0.07 µM | EC50 [23]: 11 µM | MCC at 72 h [3]: 322 µM | Activity (Punta Toro virus): inactive | EC50 (Human alphaherpesvirus 3 [17]): 0.07 µM | EC50 (Human betaherpesvirus 5 [4]): 0.9 µM | selectivity ratio [5]: < 1 | selectivity ratio [6]: 6 | Activity [18]: inactive | selectivity ratio [7]: 120 | selectivity ratio [8]: 6 | EC50 (Vaccinia virus): 27 µM | CC50 (L1210): 10 µM | selectivity ratio [9]: 14 | selectivity ratio [10]: 14 | CC50 (HEL): 13 µM | EC50 [24]: 9 µM | EC50 (Human alphaherpesvirus 3 [11]): 0.11 µM | EC50 (Human alphaherpesvirus 2): 2.3 µM | Activity [19]: inactive | EC50 (Human alphaherpesvirus 1 [12]): 1.3 µM | Activity (Sindbis virus): inactive | selectivity ratio [13]: 120 | EC50 (Human alphaherpesvirus 3 [20]): 0.1 µM | selectivity ratio [14]: 120 | selectivity ratio [15]: 6 | selectivity ratio [16]: 120 | CC50 (CCRF-CEM): 20 µM | Activity [21]: inactive | Activity (Coxsackievirus B4): inactive | Activity (Human respirovirus 3): inactive
